From ChEMBL document CHEMBL1152522, “RCAI-37, 56, 59, 60, 92, 101, and 102, cyclitol and carbasugar analogs of KRN7000: their synthesis and bioactivity for mouse lymphocytes to produce Th1-biased cytokines” (2009)
Activity calls are given as the source filed them. The calls are words filed in the database; no cut-off is given here.

Assays:
Mus musculus [1] = test: Immunostimulatory activity in C57BL/6 mouse assessed as increase in serum IL-12p70 production at 10 ug/mL, iv after 6 hrs post-injection by cytometric bead array method; format: functional, organism-based
Method in brief: (§1)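 C57BL/6 mice, 8–16 wk old, kept specific pathogen-free. Glycolipid stock (1.0 mg/mL in DMSO) diluted to 10 µg/mL in Dulbecco's PBS just before dosing; 200 µL given iv. Retro-orbital heparinized blood taken at 3, 6, 12, 24, 36, 48 and 60 h for plasma. IFN-γ measured by ELISA; IL-4 and IL-12p70 by cytometric bead array. Mean ± SD of 3 mice; experiment repeated three times.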

PBMC = test: Immunostimulatory activity in human PBMC assessed as increase in IFN-gamma production by ELISA; format: functional, cell-based
Mus musculus [2] = test: Immunostimulatory activity in C57BL/6 mouse assessed as increase in serum IFN-gamma production at 10 ug/mL, iv after 36 hrs post-injection by ELISA; format: functional, organism-based; method in brief: as §1
Mus musculus [3] = test: Immunostimulatory activity in C57BL/6 mouse assessed as increase in serum IL-12p70 production at 10 ug/mL, iv after 3 hrs post-injection by cytometric bead array method; format: functional, organism-based; method in brief: as §1
Mus musculus [4] = test: Immunostimulatory activity in C57BL/6 mouse assessed as increase in serum IFN-gamma production at 10 ug/mL, iv after 24 hrs post-injection by ELISA; format: functional, organism-based; method in brief: as §1
Mus musculus [5] = test: Ratio of KRN700 to compound activity for increase in serum IL4 production in C57BL/6 mouse at 10 ug/mL, iv after 3 to 24 hrs post-injection by cytometric bead array method; format: functional
Mus musculus [6] = test: Immunostimulatory activity in C57BL/6 mouse assessed as increase in serum IFN-gamma production at 10 ug/mL, iv after 10 to 60 hrs post-injection by ELISA; format: functional, organism-based; method in brief: as §1
Mus musculus [7] = test: Immunostimulatory activity in C57BL/6 mouse assessed as increase in serum IL-12p70 production at 10 ug/mL, iv after 3 to 24 hrs post-injection by cytometric bead array method; format: functional, organism-based; method in brief: as §1
Mus musculus [8] = test: Immunostimulatory activity in C57BL/6 mouse assessed as increase in serum IL4 production at 10 ug/mL, iv after 3 to 24 hrs post-injection by cytometric bead array method; format: functional, organism-based; method in brief: as §1
Mus musculus [9] = test: Immunostimulatory activity in C57BL/6 mouse assessed as mild increase in serum IFN-gamma production at 10 ug/mL, iv after 10 to 60 hrs post-injection by ELISA; format: functional, organism-based; method in brief: as §1

## CCCCCCCCCCCCCCCCCCCCCCCCCC(=O)N[C@@H](CO[C@H]1C[C@H](CO)[C@H](O)[C@H](O)[C@H]1O)[C@H](O)[C@H](O)CCCCCCCCCCCCCC
Mus musculus [1]
  Activity: Active
PBMC
  Activity: Active
Mus musculus [2]
  Activity: Active
Mus musculus [3]
  Activity: Active
Mus musculus [4]
  Activity: Active
Mus musculus [5]
  Ratio: 0.5

## CCCCCCCCCCCCCCCCCCCCCCCCCC(=O)N[C@@H](CO[C@@H]1[C@H](O)[C@@H](O)[C@H](O)[C@@H](O)[C@@H]1O)[C@H](O)[C@H](O)CCCCCCCCCCCCCC
Mus musculus [6]
  Activity: inactive
Mus musculus [7]
  Activity: inactive
Mus musculus [8]
  Activity: inactive

## CCCCCCCCCCCCCCCCCCCCCCCCCC(=O)N[C@@H](CO[C@H]1C[C@H](C)[C@H](O)[C@H](O)[C@H]1O)[C@H](O)[C@H](O)CCCCCCCCCCCCCC
Mus musculus [9]
  Activity: Active

## CCCCCCCCCCCCCCCCCCCCCCCCCC(=O)N[C@@H](CO[C@H]1C[C@H](O)[C@H](O)[C@H](O)[C@H]1O)[C@H](O)[C@H](O)CCCCCCCCCCCCCC
Mus musculus [6]
  Activity: Active
PBMC
  Activity: Active
Mus musculus [8]
  Activity: Active

## C[C@H]1O[C@H](O)[C@H](O)[C@@H](O)[C@H]1O
Mus musculus [6]
  Activity: Active

## CCCCCCCCCCCCCCCCCCCCCCCCCC(=O)N[C@@H](CO[C@H]1C[C@H](COC)[C@H](O)[C@H](O)[C@H]1O)[C@H](O)[C@H](O)CCCCCCCCCCCCCC
Mus musculus [9]
  Activity: Active

## CCCCCCCCCCCCCCCCCCCCCCCCCC(=O)N[C@@H](CO[C@H]1C[C@H](OC)[C@H](O)[C@H](O)[C@H]1O)[C@H](O)[C@H](O)CCCCCCCCCCCCCC
Mus musculus [6]
  Activity: Active
Mus musculus [8]
  Activity: Active

## CCCCCCCCCCCCCCCCCCCCCCCCCC(=O)N[C@@H](CO[C@@H]1[C@H](O)[C@@H](O)[C@@H](O)[C@@H](O)[C@@H]1O)[C@H](O)[C@H](O)CCCCCCCCCCCCCC
Mus musculus [6]
  Activity: inactive
Mus musculus [7]
  Activity: inactive
Mus musculus [8]
  Activity: inactive
